Tested on: U2OS
Assay: Multiplex assay against U2OS
Format: toxicity, cell-based
Conditions: human
Method in brief: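 Compound was added to live cells that had been stained at seeding with Hoechst33342, BioTracker Green Microtubule Cytoskeleton Dye, MitoTracker Red and Annexin V Alexa Fluor 680, and imaging followed on a CQ1 microscope at 37°C and 5% CO2. CellPathfinder machine-learning gating divided cells into Hoechst high-intensity objects or normal cells, normal cells into healthy, pyknosed or fragmented nuclei, and pyknosed cells into mitotic or apoptotic. Tubulin, mitochondrial-mass and membrane-permeability phenotypes are per cents of healthy-nucleus cells.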

[1] = 12 h, 1 µM, compound concentration 1 uM, replicate 1
[2] = 12 h, 1 µM, compound concentration 1 uM, replicate 2
[3] = 12 h, 10 µM, compound concentration 10 uM, replicate 1
[4] = 12 h, 10 µM, compound concentration 10 uM, replicate 2
[5] = 24 h, 1 µM, compound concentration 1 uM, replicate 1
[6] = 24 h, 1 µM, compound concentration 1 uM, replicate 2
[7] = 24 h, 10 µM, compound concentration 10 uM, replicate 1
[8] = 24 h, 10 µM, compound concentration 10 uM, replicate 2
[9] = 48 h, 1 µM, compound concentration 1 uM, replicate 1
[10] = 48 h, 1 µM, compound concentration 1 uM, replicate 2
[11] = 48 h, 10 µM, compound concentration 10 uM, replicate 1
[12] = 48 h, 10 µM, compound concentration 10 uM, replicate 2

SMILES: C[C@@H]1C[C@H]2[C@@H]3CCC4=CC(=O)C=C[C@]4(C)[C@@]3(F)[C@@H](O)C[C@]2(C)[C@@]1(O)C(=O)CO [DEXAMETHASONE]
- Population Apoptotic (%) [1]: 77%
- Population Fragmented Nuclei (%) [1]: 21%
- Population Healthy Nuclei (%) [1]: 70%
- Population Hoechst High Intensity Objects (%) [1]: 2%
- Population Membrane Permeable-Phenotype (%) [1]: 2%
- Population Mitochondria Different-Phenotype (%) [1]: 0%
- Population Mitotic Cells (%) [1]: 22%
- Population Normal (%) [1]: 97%
- Population Pyknosed Nuclei (%) [1]: 7%
- Population Tubulin-Different-Phenotype (%) [1]: 1%
- Total Cell Count [1]: 238
- Population Apoptotic (%) [2]: 80%
- Population Fragmented Nuclei (%) [2]: 20%
- Population Healthy Nuclei (%) [2]: 75%
- Population Hoechst High Intensity Objects (%) [2]: 0%
- Population Membrane Permeable-Phenotype (%) [2]: 4%
- Population Mitochondria Different-Phenotype (%) [2]: 1%
- Population Mitotic Cells (%) [2]: 20%
- Population Normal (%) [2]: 99%
- Population Pyknosed Nuclei (%) [2]: 4%
- Population Tubulin-Different-Phenotype (%) [2]: 3%
- Total Cell Count [2]: 124
- Population Apoptotic (%) [3]: 80%
- Population Fragmented Nuclei (%) [3]: 20%
- Population Healthy Nuclei (%) [3]: 69%
- Population Hoechst High Intensity Objects (%) [3]: 2%
- Population Membrane Permeable-Phenotype (%) [3]: 6%
- Population Mitochondria Different-Phenotype (%) [3]: 1%
- Population Mitotic Cells (%) [3]: 19%
- Population Normal (%) [3]: 97%
- Population Pyknosed Nuclei (%) [3]: 9%
- Population Tubulin-Different-Phenotype (%) [3]: 2%
- Total Cell Count [3]: 319
- Population Apoptotic (%) [4]: 84%
- Population Fragmented Nuclei (%) [4]: 16%
- Population Healthy Nuclei (%) [4]: 76%
- Population Hoechst High Intensity Objects (%) [4]: 0%
- Population Membrane Permeable-Phenotype (%) [4]: 7%
- Population Mitochondria Different-Phenotype (%) [4]: 2%
- Population Mitotic Cells (%) [4]: 15%
- Population Normal (%) [4]: 100%
- Population Pyknosed Nuclei (%) [4]: 7%
- Population Tubulin-Different-Phenotype (%) [4]: 3%
- Population Apoptotic (%) [5]: 96%
- Population Fragmented Nuclei (%) [5]: 19%
- Population Healthy Nuclei (%) [5]: 71%
- Population Hoechst High Intensity Objects (%) [5]: 2%
- Population Membrane Permeable-Phenotype (%) [5]: 4%
- Population Mitochondria Different-Phenotype (%) [5]: 2%
- Population Mitotic Cells (%) [5]: 4%
- Population Normal (%) [5]: 97%
- Population Pyknosed Nuclei (%) [5]: 8%
- Population Tubulin-Different-Phenotype (%) [5]: 2%
- Total Cell Count [5]: 288
- Population Apoptotic (%) [6]: 90%
- Population Fragmented Nuclei (%) [6]: 18%
- Population Healthy Nuclei (%) [6]: 73%
- Population Membrane Permeable-Phenotype (%) [6]: 6%
- Population Mitochondria Different-Phenotype (%) [6]: 0%
- Population Mitotic Cells (%) [6]: 9%
- Population Pyknosed Nuclei (%) [6]: 7%
- Population Tubulin-Different-Phenotype (%) [6]: 4%
- Population Apoptotic (%) [7]: 82%
- Population Fragmented Nuclei (%) [7]: 17%
- Population Healthy Nuclei (%) [7]: 74%
- Population Hoechst High Intensity Objects (%) [7]: 1%
- Population Membrane Permeable-Phenotype (%) [7]: 6%
- Population Mitochondria Different-Phenotype (%) [7]: 0%
- Population Mitotic Cells (%) [7]: 17%
- Population Normal (%) [7]: 98%
- Population Pyknosed Nuclei (%) [7]: 7%
- Population Tubulin-Different-Phenotype (%) [7]: 2%
- Total Cell Count [7]: 378
- Population Apoptotic (%) [8]: 75%
- Population Fragmented Nuclei (%) [8]: 14%
- Population Healthy Nuclei (%) [8]: 79%
- Population Hoechst High Intensity Objects (%) [8]: 0%
- Population Mitochondria Different-Phenotype (%) [8]: 2%
- Population Mitotic Cells (%) [8]: 25%
- Population Normal (%) [8]: 99%
- Population Pyknosed Nuclei (%) [8]: 5%
- Total Cell Count [8]: 219
- Population Apoptotic (%) [9]: 84%
- Population Fragmented Nuclei (%) [9]: 20%
- Population Healthy Nuclei (%) [9]: 72%
- Population Hoechst High Intensity Objects (%) [9]: 1%
- Population Membrane Permeable-Phenotype (%) [9]: 1%
- Population Mitochondria Different-Phenotype (%) [9]: 1%
- Population Mitotic Cells (%) [9]: 16%
- Population Normal (%) [9]: 98%
- Population Pyknosed Nuclei (%) [9]: 6%
- Population Tubulin-Different-Phenotype (%) [9]: 0%
- Total Cell Count [9]: 391
- Population Apoptotic (%) [10]: 71%
- Population Fragmented Nuclei (%) [10]: 17%
- Population Healthy Nuclei (%) [10]: 74%
- Population Hoechst High Intensity Objects (%) [10]: 2%
- Population Membrane Permeable-Phenotype (%) [10]: 3%
- Population Mitochondria Different-Phenotype (%) [10]: 3%
- Population Mitotic Cells (%) [10]: 28%
- Population Normal (%) [10]: 97%
- Population Pyknosed Nuclei (%) [10]: 7%
- Population Tubulin-Different-Phenotype (%) [10]: 4%
- Total Cell Count [10]: 186
- Population Apoptotic (%) [11]: 92%
- Population Fragmented Nuclei (%) [11]: 14%
- Population Healthy Nuclei (%) [11]: 77%
- Population Hoechst High Intensity Objects (%) [11]: 2%
- Population Membrane Permeable-Phenotype (%) [11]: 4%
- Population Mitochondria Different-Phenotype (%) [11]: 1%
- Population Mitotic Cells (%) [11]: 7%
- Population Normal (%) [11]: 97%
- Population Pyknosed Nuclei (%) [11]: 8%
- Population Tubulin-Different-Phenotype (%) [11]: 1%
- Total Cell Count [11]: 497
- Population Apoptotic (%) [12]: 86%
- Population Fragmented Nuclei (%) [12]: 16%
- Population Healthy Nuclei (%) [12]: 76%
- Population Membrane Permeable-Phenotype (%) [12]: 5%
- Population Mitochondria Different-Phenotype (%) [12]: 0%
- Population Mitotic Cells (%) [12]: 13%
- Population Pyknosed Nuclei (%) [12]: 7%
- Total Cell Count [12]: 294
